Assay outcomes from PubChem.
E-sel inducer: induces E-selectin expression in human endothelial cells; HUVEC E-selectin immunofluorescence imaging; normalized: neutral wells 0, TNF-alpha wells 100; activation, % at 7.58 µM; hit rate 0.37% among 260,000;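 active = mean E-selectin-positive cell signal at least 10% of the positive control, reached in at least 60% of replicates, without over 20% cell loss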
Target sequence (P16581 whole entry, looked up): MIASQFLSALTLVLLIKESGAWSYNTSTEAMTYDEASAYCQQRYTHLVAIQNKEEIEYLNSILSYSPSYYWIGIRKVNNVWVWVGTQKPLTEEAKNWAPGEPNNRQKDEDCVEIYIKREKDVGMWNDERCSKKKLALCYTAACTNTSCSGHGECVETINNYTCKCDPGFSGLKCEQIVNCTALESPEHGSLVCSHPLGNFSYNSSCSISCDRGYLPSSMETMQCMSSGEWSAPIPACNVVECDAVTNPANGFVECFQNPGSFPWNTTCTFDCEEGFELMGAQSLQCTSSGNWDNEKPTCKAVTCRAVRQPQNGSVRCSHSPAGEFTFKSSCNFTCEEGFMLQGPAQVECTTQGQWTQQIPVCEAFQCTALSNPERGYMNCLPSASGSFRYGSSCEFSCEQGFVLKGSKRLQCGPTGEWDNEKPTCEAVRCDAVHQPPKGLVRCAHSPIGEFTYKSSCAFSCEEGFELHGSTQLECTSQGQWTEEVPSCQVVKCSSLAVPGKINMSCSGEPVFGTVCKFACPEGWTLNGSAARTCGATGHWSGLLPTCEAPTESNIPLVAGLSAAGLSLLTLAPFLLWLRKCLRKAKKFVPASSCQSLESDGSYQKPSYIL
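Read-out basis: % PE-positive cells; Test system: HUVEC primary endothelial cells; Technique: immunofluorescence imaging; Dosing: single-point compound dose.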
XiGFP reactiv: X-chromosome reactivation activator. AID 743238. hit rate 0.055% among 360,000. activation, % at 7.58 µM. XiGFP mouse fibroblasts, % GFP-positive cells imaging, 3 d; cells co-treated with 5-aza-dC sensitizer; scaled so ellipticine positive control = 100%;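 active = mean normalized replicate activation at least 10% and every replicate at or above 10%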
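System: XiGFP fibroblasts, SV40-immortalized. Medium: DMEM plus 5-aza-dC sensitizer. Doses: single point. Timing: 3 d treatment, 15 min room-temperature fixation. Control set: ellipticine 6 µM.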
Of the large screens only hits and unclear results are named; the others gave an inactive call. Many of the other results were omitted from the sample, so hits are more common in it than they were.

O=C(CCCn1c(=O)c2ccccc2n(CC(=O)N2CCN(c3ccccc3)CC2)c1=O)NCc1ccco1	E-sel inducer 43 (no result: XiGFP reactiv)
C[C@@H]1CN([C@H](C)CO)C(=O)c2cc(C3=CCCC3)cnc2O[C@H]1CN(C)C(=O)Nc1ccccc1	E-sel inducer 49
CCN1CCc2c(sc(NC(=O)c3ccc4ccccc4c3)c2C(N)=O)C1	XiGFP reactiv 38
C[C@H]1CN([C@@H](C)CO)C(=O)c2cc(-c3ccccc3)cnc2O[C@H]1CN(C)C(=O)c1cccc(F)c1	none
COc1ccc2c3c([nH]c2c1)[C@H](CO)N(C(C)=O)CC31CCN(Cc2cc(-c3ccccc3)on2)CC1	none
CC(C)NC(=O)N(C)C[C@@H]1Oc2ccc(NC(=O)Cn3cnnn3)cc2CC(=O)N([C@@H](C)CO)C[C@H]1C	E-sel inducer 66
C[C@H]1CN([C@@H](C)CO)C(=O)c2cc(Br)cnc2O[C@@H]1CN(C)C(=O)CN(C)C	none
CC1=CN2C(=NC(=O)CC2(C)C(=O)N(CC(=O)NC2CCCC2)Cc2ccccc2)C=C1 (centres undefined)	none
COc1ccc(NC(=O)Nc2ccc3c(c2)CC(=O)N([C@@H](C)CO)C[C@@H](C)[C@H](CN(C)S(=O)(=O)c2ccc(Cl)cc2)O3)cc1	none
CCNC(=O)Nc1ccc2c(c1)C(=O)N(C)[C@H]1CC[C@@H](CC(=O)NCc3cccc(F)c3)O[C@@H]1CO2	none
COCC(=O)Nc1ccc2c(c1)OC[C@@H](C)N(C(=O)NC(C)C)C[C@H](C)[C@@H](OC)CN(C)C2=O	none
COc1cccc(NC(=O)c2ccc(OC(F)(F)F)cc2)c1	E-sel inducer 42
C[C@H](CO)N1C[C@H](C)[C@H](CN(C)C(=O)NC2CCCC2)Oc2ncc(C3=CCCCC3)cc2C1=O	none
Cc1ccc(-c2nn(-c3cc(N4CCNCC4)ccc3[N+](=O)[O-])c(=O)c3ccccc23)cc1	E-sel inducer 66
N#Cc1cccc(-c2ccc3c(c2)[C@H]2[C@H](CCN2C(=O)c2ccncc2)[C@H](CO)N3)c1	none
C[C@H]1CN([C@@H](C)CO)C(=O)c2cccc(NC(=O)c3ccc(-c4nccs4)cc3)c2O[C@@H]1CN(C)C(=O)NC1CCCCC1	none
CCOc1ccccc1N1CCN(C(=O)CC(C)(C)C)CC1	none
O=C(CSc1ccc2c(c1)OCCO2)N1CCN(c2ccccc2O)CC1	none (no result: E-sel inducer)
CC[n+]1ccccc1/C=C/c1ccc(N(C)C)cc1	none (no result: E-sel inducer)
CO[C@H]1CC[C@H]2CCOc3c(C#N)cccc3C(=O)N(C)C[C@H](C)C(=O)N(C)C[C@H]1O2	none
CC(O)CN(CC(C)O)c1ccc2c(c1)Cc1cc([N+](=O)[O-])ccc1-2 (centres undefined)	XiGFP reactiv 29
CC(C)NC(=O)N(C)C[C@@H]1Oc2ccc(NC(=O)Cn3cnnn3)cc2C(=O)N([C@H](C)CO)C[C@@H]1C	none
CCOc1ccccc1N1CCN(C(=O)CSc2ccc3c(c2)OCCO3)CC1	E-sel inducer 79
CCC(C)Sc1nc2c(cnn2-c2ccc(C)c(C)c2)c(=O)[nH]1 (centres undefined)	none
C=CCNc1nc(NCc2ccc(NC(C)=O)cc2)c2sc(-c3ccccc3)cc2n1	none
CC(=O)c1cc2ccc(O)cc2oc1=O	none
CCCNC(=O)N1[C@H](CO)[C@H](c2ccc(C3=CCCCC3)cc2)[C@@H]1CNC(C)C	none
C[C@@H]1CN([C@@H](C)CO)C(=O)Cc2cc(NC(=O)c3ccncc3)ccc2O[C@@H]1CN(C)C(=O)Nc1ccc(C(F)(F)F)cc1	E-sel inducer 74
COc1ccc(CNc2ncnc3c2[nH]c2ccccc23)cc1	none (no result: E-sel inducer)
COc1ccc(Nc2ccccc2NC(=O)c2ccccc2Br)cc1	none
C/C(=N\NC(=O)c1cc(C(C)C)[nH]n1)c1ccncc1	none
Cc1noc(C)c1NC(=O)N(C)C[C@H]1Oc2c(NC(=O)NC(C)C)cccc2C(=O)N([C@H](C)CO)C[C@H]1C	none
COc1ccc(C)cc1NC(=O)COC(=O)C1COc2ccccc2O1 (centres undefined)	none (no result: E-sel inducer)
